Tests used:
human UGT1A1 [1] = target: T1, human UGT1A1 (Homo sapiens, UniProt P22309); experiment: Inhibition of estradiol 3-O-glucuronidation in the UGT1A1 recombinant system; format: biochemical; settings: for Inhibitory pattern against estradiol 3-O-glucuronidation: Recombinant UGT1A1, Dixon plot; for Inhibition of UGT1A1 activity: UGT1A1 recombinant system, 50 μM fatty acid
T1 sequence (P22309 26-533): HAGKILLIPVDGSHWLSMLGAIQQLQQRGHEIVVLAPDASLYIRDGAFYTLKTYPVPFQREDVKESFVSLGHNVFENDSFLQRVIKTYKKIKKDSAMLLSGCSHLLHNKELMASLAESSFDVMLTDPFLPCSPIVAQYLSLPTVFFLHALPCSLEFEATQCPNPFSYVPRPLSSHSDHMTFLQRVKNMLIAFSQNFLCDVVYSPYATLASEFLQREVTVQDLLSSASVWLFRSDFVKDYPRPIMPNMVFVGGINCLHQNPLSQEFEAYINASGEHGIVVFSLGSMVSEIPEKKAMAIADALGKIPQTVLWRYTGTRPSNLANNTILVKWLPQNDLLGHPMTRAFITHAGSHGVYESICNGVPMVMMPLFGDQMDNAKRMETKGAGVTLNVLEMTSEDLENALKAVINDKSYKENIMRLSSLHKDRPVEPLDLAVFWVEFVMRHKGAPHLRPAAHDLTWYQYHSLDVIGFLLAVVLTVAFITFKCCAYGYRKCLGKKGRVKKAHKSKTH
Method in brief: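 Recombinant UGT1A1 Supersomes (0.25 mg/ml) were used in 50 mM Tris-HCl pH 7.4, 10 mM MgCl2, 25 μg/ml alamethicin and 2 mM UDPGA, with test fatty acid at 1–50 μM, 3-min preincubation, and 30 min at 37°C. For IC50, estradiol was 10 μM, runs were duplicate, and values came from linear regression. For Ki, estradiol was 5, 10 or 20 μM with Dixon plot. Product measured by HPLC-fluorescence against authentic standard.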

[2] = target: T2, UGT1A1 activity in human liver microsomes (Homo sapiens, UniProt P22309); experiment: Inhibition of estradiol 3-O-glucuronidation in human liver microsomes; format: biochemical; settings: for Inhibitory pattern against estradiol 3-O-glucuronidation: Human liver microsomes, Dixon plot
T2 sequence (P22309 26-533): T1 sequence (P22309 26-533)
Method in brief: (§1)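 Microsomes from human liver or small intestine (0.25 mg/ml) were incubated with 50 mM Tris-HCl pH 7.4, 10 mM MgCl2, 25 μg/ml alamethicin, 2 mM UDPGA, estradiol at 5, 10 or 20 μM, and test fatty acid at 1–50 μM. After 3-min preincubation at 37°C, UDPGA was added to start; 30 min at 37°C; cold methanol stop. Glucuronide measured by HPLC-fluorescence (ex 280/em 310 nm); Dixon plot gave inhibition type and Ki.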

UGT1A1 = experiment: Inhibition of estradiol 3-O-glucuronidation in human small intestine microsomes; format: biochemical; settings: human, human small intestine microsomes; for activity at 30 min, 50 μM: pH 7.4, probe estradiol (10 μM; estradiol 3-O-glucuronide formation)
Method in brief: as §1

[3] = tested on: UGT1A1 activity in human small intestine microsomes; experiment: as above; format: biochemical; settings: Human small intestine microsomes; Dixon plot
Method in brief: as §1

hUGT1 mice = format: in vivo; settings: neonatal hUGT1 mice; oral 10 mg/kg at 12 days after birth; 48 hours after treatment; control increase 2.3 ± 3.2 mg/dL
[4] = tested on: bilirubin clearance by UGT1A1; experiment: Estimated ratio of intrinsic clearance; settings: Equation 4; DHA concentration in human breast milk around 60 μM
human UGT1A1 [5] = target: T1, human UGT1A1; settings: read-out: Km value of bilirubin glucuronidation; cited from earlier work

Molecule `CCCCCC/C=C\CCCCCCCC(=O)O` [Palmitoleic acid] has an IC50 (human UGT1A1 [1]) of 37.1 µM.

For `CCCCCCCC/C=C\CCCCCCCC(=O)O` [Oleic acid], the IC50 (human UGT1A1 [1]) was 31.6 µM, the Ki (human UGT1A1 [1]) was 23.4 µM and the “Inhibitory pattern against estradiol 3-O-glucuronidation” value (from here on “Inhibitory pattern”) (human UGT1A1 [1]) was “non-competitively”. The Ki [2] was 29.3 µM, the “Inhibitory pattern” value [2] was “non-competitively” and the activity at 30 min, 50 μM (UGT1A1) was > 80%.

With `CCCCCCCCCCCCCCCCCCCC(=O)O` [arachidic acid] the IC50 (human UGT1A1 [1]) was > 50 µM and the “Inhibition of UGT1A1 activity” value (human UGT1A1 [1]) was “not inhibited at all”.

`CCCCC/C=C\C/C=C\C/C=C\C/C=C\CCCC(=O)O` [Arachidonic acid] showed an IC50 (human UGT1A1 [1]) of 22.7 µM.

For `CCCCCCCCCCCCCCCCCCCCCC(=O)O` [behenic acid], the IC50 (human UGT1A1 [1]) was > 50 µM and the “Inhibition of UGT1A1 activity” value (human UGT1A1 [1]) was “not inhibited at all”.

For `CCCCCCCCCCCCCCCCCC(=O)O` [stearic acid], the IC50 (human UGT1A1 [1]) was > 50 µM.

With `CCCCCCCCCC(=O)O` [decanoic acid] the IC50 (human UGT1A1 [1]) was > 50 µM.

In the case of `CCCCC/C=C\C/C=C\CCCCCCCC(=O)O` [Linoleic acid], the IC50 (human UGT1A1 [1]) is reported as 33.1 µM, the Ki (human UGT1A1 [1]) is reported as 22.1 µM and the “Inhibitory pattern” value (human UGT1A1 [1]) is reported as “non-competitively”. The Ki [2] was 24 µM, the “Inhibitory pattern” value [2] was “non-competitively” and the activity at 30 min, 50 μM (UGT1A1) was > 80%.

For `CC/C=C\C/C=C\C/C=C\C/C=C\C/C=C\C/C=C\CCC(=O)O` [DHA, docosahexaenoic acid], the IC50 (human UGT1A1 [1]) was 11.6 µM, the Ki (human UGT1A1 [1]) was 1.8 µM and the “Inhibitory pattern” value (human UGT1A1 [1]) was “non-competitive”. For the same molecule, the Ki [2] was 4.3 µM, the “Inhibitory pattern” value [2] was “non-competitive” and the “Inhibitory pattern” value [3] was “non-competitive”. The Ki at 30 min (UGT1A1; pH 7.4) was 5.2 µM, the “Increase of serum bilirubin levels from 12 days to 14 days after birth” value (hUGT1 mice) was 6.6 mg/dL and the “R value (ratio of intrinsic clearance in presence and absence of inhibitor)” value [4] was 0.08.

For `C=CC1=C(C)/C(=C/c2[nH]c(Cc3[nH]c(/C=C4\NC(=O)C(C)=C4C=C)c(C)c3CCC(=O)O)c(CCC(=O)O)c2C)NC1=O` [bilirubin], the Km (human UGT1A1 [5]) is listed as ~2 µM.

With `CCCCCCCCCCCCCC(=O)O` [myristic acid] the IC50 (human UGT1A1 [1]) was > 50 µM and the “Inhibition of UGT1A1 activity” value (human UGT1A1 [1]) was “not inhibited at all”.

In the case of `CCCCCCCCCCCCCCCC(=O)O` [palmitic acid], the IC50 (human UGT1A1 [1]) is reported as > 50 µM and the “Inhibition of UGT1A1 activity” value (human UGT1A1 [1]) is reported as “not inhibited at all”.

In the case of `CC/C=C\C/C=C\C/C=C\C/C=C\C/C=C\CCCC(=O)O` [EPA, eicosapentaenoic acid], the IC50 (human UGT1A1 [1]) is reported as 19.9 µM.

In the case of `CCCCCCCCCCCCCCCCCCCCCCCC(=O)O` [lignoceric acid], the “Inhibition of UGT1A1 activity” value (human UGT1A1 [1]) is reported as “not inhibited at all”.

In the case of `CCCCCCCCCCCC(=O)O` [lauric acid], the “Inhibition of UGT1A1 activity” value (human UGT1A1 [1]) is reported as “not inhibited at all”.

Reference: article PMC3793218 (Scientific Reports, 2013)
